Measured values reported in ChEMBL document CHEMBL5724801, “EUbOPEN Chemogenomics Library - Multiplex” (2024).
Values joined by “and” are separate entries in the source; they are usually repeats but may differ in a detail not shown here. Identical values can stand only once.

System: U2OS
Experiment: Multiplex assay against U2OS
Type: toxicity, cell-based
Details: human
Method in brief: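 Per cents of healthy-nucleus cells form the tubulin, mitochondrial-mass and membrane-permeability phenotype values. Live cells were stained at seeding with Hoechst33342, BioTracker Green Microtubule Cytoskeleton Dye, MitoTracker Red and Annexin V Alexa Fluor 680. After compound addition they were imaged on a CQ1 microscope at 37°C and 5% CO2, and CellPathfinder machine-learning gating split them into Hoechst high-intensity objects or normal cells, normal cells into healthy, pyknosed or fragmented nuclei, and pyknosed cells into mitotic or apoptotic.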

[1] = 12 h, 1 µM, compound concentration 1 uM
[2] = 12 h, 10 µM, compound concentration 10 uM
[3] = 24 h, 1 µM, compound concentration 1 uM
[4] = 24 h, 10 µM, compound concentration 10 uM
[5] = 48 h, 1 µM, compound concentration 1 uM
[6] = 48 h, 10 µM, compound concentration 10 uM

## N#Cc1c(Oc2cccc(OS(=O)(=O)CCCC(F)(F)F)c2)cccc1C(F)(F)F
[1]
  Population Apoptotic (%): 77% and 81%
  Population Fragmented Nuclei (%): 27% and 12%
  Population Healthy Nuclei (%): 61% and 76%
  Population Hoechst High Intensity Objects (%): 3% and 0%
  Population Membrane Permeable-Phenotype (%): 4% and 7%
  Population Mitochondria Different-Phenotype (%): 2% and 7%
  Population Mitotic Cells (%): 22% and 18%
  Population Normal (%): 96% and 99%
  Population Pyknosed Nuclei (%): 10%
  Population Tubulin-Different-Phenotype (%): 0% and 8%
  Total Cell Count: 220 and 109
[2]
  Population Apoptotic (%): 78% and 90%
  Population Fragmented Nuclei (%): 27% and 14%
  Population Healthy Nuclei (%): 63% and 75%
  Population Hoechst High Intensity Objects (%): 3% and 0%
  Population Membrane Permeable-Phenotype (%): 11% and 21%
  Population Mitochondria Different-Phenotype (%): 8% and 4%
  Population Mitotic Cells (%): 21% and 9%
  Population Normal (%): 96% and 99%
  Population Pyknosed Nuclei (%): 8% and 9%
  Population Tubulin-Different-Phenotype (%): 7%
  Total Cell Count: 222 and 112
[3]
  Population Apoptotic (%): 75% and 90%
  Population Fragmented Nuclei (%): 25% and 12%
  Population Healthy Nuclei (%): 61% and 79%
  Population Hoechst High Intensity Objects (%): 2% and 1%
  Population Membrane Permeable-Phenotype (%): 4% and 11%
  Population Mitochondria Different-Phenotype (%): 2% and 3%
  Population Mitotic Cells (%): 24% and 10%
  Population Normal (%): 97% and 98%
  Population Pyknosed Nuclei (%): 12% and 7%
  Population Tubulin-Different-Phenotype (%): 3% and 7%
  Total Cell Count: 263 and 130
[4]
  Population Apoptotic (%): 66%
  Population Fragmented Nuclei (%): 26% and 9%
  Population Healthy Nuclei (%): 66% and 83%
  Population Hoechst High Intensity Objects (%): 6% and 3%
  Population Membrane Permeable-Phenotype (%): 10% and 11%
  Population Mitochondria Different-Phenotype (%): 8% and 0%
  Population Mitotic Cells (%): 33%
  Population Normal (%): 93% and 96%
  Population Pyknosed Nuclei (%): 7%
  Population Tubulin-Different-Phenotype (%): 5% and 7%
  Total Cell Count: 252 and 130
[5]
  Population Apoptotic (%): 87% and 100%
  Population Fragmented Nuclei (%): 17% and 16%
  Population Healthy Nuclei (%): 70% and 73%
  Population Hoechst High Intensity Objects (%): 3% and 2%
  Population Membrane Permeable-Phenotype (%): 4% and 9%
  Population Mitochondria Different-Phenotype (%): 0% and 4%
  Population Mitotic Cells (%): 12% and 0%
  Population Normal (%): 96% and 97%
  Population Pyknosed Nuclei (%): 11% and 9%
  Population Tubulin-Different-Phenotype (%): 3% and 7%
  Total Cell Count: 361 and 195
[6]
  Population Apoptotic (%): 91% and 100%
  Population Fragmented Nuclei (%): 23% and 11%
  Population Healthy Nuclei (%): 64% and 77%
  Population Hoechst High Intensity Objects (%): 4% and 3%
  Population Membrane Permeable-Phenotype (%): 10% and 13%
  Population Mitochondria Different-Phenotype (%): 6% and 4%
  Population Mitotic Cells (%): 8% and 0%
  Population Normal (%): 95% and 96%
  Population Pyknosed Nuclei (%): 11% and 10%
  Population Tubulin-Different-Phenotype (%): 6% and 7%
  Total Cell Count: 328 and 184

## Cn1cc(C(=O)OCC2CCN(CCNS(C)(=O)=O)CC2)c2ccccc21
[1]
  Population Apoptotic (%): 73% and 77%
  Population Fragmented Nuclei (%): 27% and 20%
  Population Healthy Nuclei (%): 63% and 71%
  Population Hoechst High Intensity Objects (%): 3% and 0%
  Population Membrane Permeable-Phenotype (%): 7% and 13%
  Population Mitochondria Different-Phenotype (%): 4% and 5%
  Population Mitotic Cells (%): 26% and 22%
  Population Normal (%): 96% and 100%
  Population Pyknosed Nuclei (%): 8%
  Population Tubulin-Different-Phenotype (%): 5% and 6%
  Total Cell Count: 226 and 110
[2]
  Population Apoptotic (%): 53% and 57%
  Population Fragmented Nuclei (%): 36% and 18%
  Population Healthy Nuclei (%): 58% and 76%
  Population Hoechst High Intensity Objects (%): 0% and 1%
  Population Membrane Permeable-Phenotype (%): 10% and 17%
  Population Mitochondria Different-Phenotype (%): 5% and 13%
  Population Mitotic Cells (%): 46% and 42%
  Population Normal (%): 99% and 98%
  Population Pyknosed Nuclei (%): 5%
  Population Tubulin-Different-Phenotype (%): 5% and 9%
  Total Cell Count: 252 and 137
[3]
  Population Apoptotic (%): 95% and 100%
  Population Fragmented Nuclei (%): 26% and 17%
  Population Healthy Nuclei (%): 65% and 78%
  Population Hoechst High Intensity Objects (%): 2% and 0%
  Population Membrane Permeable-Phenotype (%): 4% and 10%
  Population Mitochondria Different-Phenotype (%): 2% and 5%
  Population Mitotic Cells (%): 4% and 0%
  Population Normal (%): 97% and 100%
  Population Pyknosed Nuclei (%): 8% and 4%
  Population Tubulin-Different-Phenotype (%): 3% and 6%
  Total Cell Count: 263 and 144
[4]
  Population Apoptotic (%): 92% and 64%
  Population Fragmented Nuclei (%): 33% and 16%
  Population Healthy Nuclei (%): 61% and 73%
  Population Hoechst High Intensity Objects (%): 2% and 1%
  Population Membrane Permeable-Phenotype (%): 11% and 12%
  Population Mitochondria Different-Phenotype (%): 5% and 8%
  Population Normal (%): 97% and 98%
  Population Pyknosed Nuclei (%): 4% and 9%
  Population Tubulin-Different-Phenotype (%): 4% and 8%
  Total Cell Count: 281 and 150
[5]
  Population Apoptotic (%): 91% and 57%
  Population Fragmented Nuclei (%): 20% and 13%
  Population Healthy Nuclei (%): 69% and 75%
  Population Hoechst High Intensity Objects (%): 1% and 2%
  Population Membrane Permeable-Phenotype (%): 8% and 6%
  Population Mitochondria Different-Phenotype (%): 3% and 5%
  Population Normal (%): 98% and 97%
  Population Pyknosed Nuclei (%): 9% and 10%
  Population Tubulin-Different-Phenotype (%): 5% and 4%
  Total Cell Count: 372 and 182
[6]
  Population Apoptotic (%): 88% and 75%
  Population Healthy Nuclei (%): 58% and 79%
  Population Hoechst High Intensity Objects (%): 1% and 3%
  Population Membrane Permeable-Phenotype (%): 9% and 13%
  Population Mitochondria Different-Phenotype (%): 4% and 6%
  Population Mitotic Cells (%): 11% and 25%
  Population Normal (%): 98% and 97%
  Population Pyknosed Nuclei (%): 10%
  Population Tubulin-Different-Phenotype (%): 7% and 5%
  Total Cell Count: 341 and 200

## Nc1nc(-c2ccco2)c2cnn(Cc3ccccc3F)c2n1
[1]
  Population Apoptotic (%): 82% and 92%
  Population Fragmented Nuclei (%): 23%
  Population Healthy Nuclei (%): 68% and 64%
  Population Hoechst High Intensity Objects (%): 1% and 0%
  Population Membrane Permeable-Phenotype (%): 4% and 12%
  Population Mitochondria Different-Phenotype (%): 2% and 5%
  Population Mitotic Cells (%): 17% and 7%
  Population Normal (%): 98% and 99%
  Population Pyknosed Nuclei (%): 8% and 12%
  Population Tubulin-Different-Phenotype (%): 3% and 8%
  Total Cell Count: 280 and 109
[2]
  Population Apoptotic (%): 87% and 77%
  Population Fragmented Nuclei (%): 41% and 20%
  Population Healthy Nuclei (%): 45% and 72%
  Population Hoechst High Intensity Objects (%): 5% and 0%
  Population Membrane Permeable-Phenotype (%): 10% and 5%
  Population Mitochondria Different-Phenotype (%): 4% and 5%
  Population Mitotic Cells (%): 12% and 22%
  Population Normal (%): 94% and 99%
  Population Pyknosed Nuclei (%): 12% and 7%
  Population Tubulin-Different-Phenotype (%): 7% and 1%
  Total Cell Count: 197 and 125
[3]
  Population Apoptotic (%): 96% and 84%
  Population Fragmented Nuclei (%): 19% and 18%
  Population Healthy Nuclei (%): 70% and 71%
  Population Hoechst High Intensity Objects (%): 1% and 4%
  Population Membrane Permeable-Phenotype (%): 4% and 10%
  Population Mitochondria Different-Phenotype (%): 1% and 3%
  Population Normal (%): 98% and 95%
  Population Pyknosed Nuclei (%): 9% and 10%
  Population Tubulin-Different-Phenotype (%): 2% and 8%
  Total Cell Count: 332 and 127
[4]
  Population Apoptotic (%): 82% and 90%
  Population Fragmented Nuclei (%): 38% and 19%
  Population Healthy Nuclei (%): 53% and 73%
  Population Hoechst High Intensity Objects (%): 5% and 1%
  Population Membrane Permeable-Phenotype (%): 7% and 5%
  Population Mitochondria Different-Phenotype (%): 3% and 0%
  Population Mitotic Cells (%): 17% and 9%
  Population Normal (%): 94% and 98%
  Population Pyknosed Nuclei (%): 7%
  Population Tubulin-Different-Phenotype (%): 5% and 4%
  Total Cell Count: 230 and 157
[5]
  Population Apoptotic (%): 94% and 95%
  Population Fragmented Nuclei (%): 17% and 16%
  Population Healthy Nuclei (%): 74% and 67%
  Population Hoechst High Intensity Objects (%): 1% and 6%
  Population Membrane Permeable-Phenotype (%): 2% and 5%
  Population Mitochondria Different-Phenotype (%): 2% and 5%
  Population Mitotic Cells (%): 5% and 4%
  Population Normal (%): 98% and 93%
  Population Pyknosed Nuclei (%): 7% and 15%
  Population Tubulin-Different-Phenotype (%): 2% and 1%
[6]
  Population Apoptotic (%): 95% and 86%
  Population Fragmented Nuclei (%): 37% and 23%
  Population Healthy Nuclei (%): 51% and 69%
  Population Hoechst High Intensity Objects (%): 11% and 2%
  Population Membrane Permeable-Phenotype (%): 17% and 12%
  Population Mitochondria Different-Phenotype (%): 6%
  Population Mitotic Cells (%): 4% and 13%
  Population Normal (%): 88% and 97%
  Population Pyknosed Nuclei (%): 10% and 7%
  Population Tubulin-Different-Phenotype (%): 11% and 6%
  Total Cell Count: 252 and 196

## CN(C)C(=O)Cn1cc(-c2ccc(-c3cncc4ccccc34)cc2)cn1
[1]
  Population Apoptotic (%): 68% and 69%
  Population Fragmented Nuclei (%): 22% and 18%
  Population Healthy Nuclei (%): 68% and 69%
  Population Hoechst High Intensity Objects (%): 3% and 0%
  Population Membrane Permeable-Phenotype (%): 8% and 6%
  Population Mitochondria Different-Phenotype (%): 4% and 2%
  Population Mitotic Cells (%): 31% and 30%
  Population Normal (%): 96% and 99%
  Population Pyknosed Nuclei (%): 9% and 11%
  Population Tubulin-Different-Phenotype (%): 5% and 3%
  Total Cell Count: 240 and 110
[2]
  Population Apoptotic (%): 66% and 100%
  Population Fragmented Nuclei (%): 21% and 18%
  Population Healthy Nuclei (%): 67% and 75%
  Population Hoechst High Intensity Objects (%): 5% and 3%
  Population Membrane Permeable-Phenotype (%): 20% and 22%
  Population Mitochondria Different-Phenotype (%): 12% and 19%
  Population Normal (%): 94% and 96%
  Population Pyknosed Nuclei (%): 10% and 5%
  Population Tubulin-Different-Phenotype (%): 14% and 23%
  Total Cell Count: 205 and 98
[3]
  Population Apoptotic (%): 100% and 90%
  Population Fragmented Nuclei (%): 21% and 15%
  Population Healthy Nuclei (%): 69% and 76%
  Population Hoechst High Intensity Objects (%): 3% and 1%
  Population Membrane Permeable-Phenotype (%): 5% and 8%
  Population Mitochondria Different-Phenotype (%): 2% and 6%
  Population Mitotic Cells (%): 0% and 9%
  Population Normal (%): 96% and 98%
  Population Pyknosed Nuclei (%): 8%
  Population Tubulin-Different-Phenotype (%): 4%
  Total Cell Count: 278 and 127
[4]
  Population Apoptotic (%): 54% and 80%
  Population Fragmented Nuclei (%): 25% and 11%
  Population Healthy Nuclei (%): 64% and 84%
  Population Hoechst High Intensity Objects (%): 3% and 2%
  Population Membrane Permeable-Phenotype (%): 19% and 16%
  Population Mitochondria Different-Phenotype (%): 9% and 15%
  Population Mitotic Cells (%): 45% and 20%
  Population Normal (%): 96% and 97%
  Population Pyknosed Nuclei (%): 9% and 4%
  Population Tubulin-Different-Phenotype (%): 10% and 14%
  Total Cell Count: 244 and 110
[5]
  Population Apoptotic (%): 87% and 88%
  Population Fragmented Nuclei (%): 18% and 20%
  Population Healthy Nuclei (%): 69% and 67%
  Population Hoechst High Intensity Objects (%): 2% and 3%
  Population Membrane Permeable-Phenotype (%): 6% and 12%
  Population Mitochondria Different-Phenotype (%): 3% and 9%
  Population Mitotic Cells (%): 12% and 11%
  Population Normal (%): 97% and 96%
  Population Pyknosed Nuclei (%): 12% and 11%
  Population Tubulin-Different-Phenotype (%): 4% and 9%
  Total Cell Count: 333 and 163
[6]
  Population Apoptotic (%): 74% and 92%
  Population Fragmented Nuclei (%): 22% and 21%
  Population Healthy Nuclei (%): 62% and 68%
  Population Hoechst High Intensity Objects (%): 2%
  Population Membrane Permeable-Phenotype (%): 15% and 20%
  Population Mitochondria Different-Phenotype (%): 8% and 14%
  Population Normal (%): 97%
  Population Pyknosed Nuclei (%): 14% and 9%
  Population Tubulin-Different-Phenotype (%): 8% and 16%
  Total Cell Count: 302 and 149
